ChEMBL document CHEMBL1137313, “A chimeric ligand approach leading to potent antiprion active acridine derivatives: design, synthesis, and biological investigations” (J Med Chem, 2006)

Key:
[1] = tested on: ScN2a; assay: Toxicity against mouse ScN2a cells measured as less than 80% confluency after 1 week; format: functional
In short: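 RML-infected ScN2a mouse neuroblastoma cells cultured 1 week in MEM with 10% FCS, with compound renewed with medium every second day. Toxicity scored as confluency below 80% at the end of treatment.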

[2] = tested on: ScN2a; assay: Inhibition of protease-resistant scrapie prion protein activity in ScN2a cells; format: functional, cell-based; details: Mus musculus
In short: (§1)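 Mouse N2a neuroblastoma cells chronically infected with RML scrapie, subcloned for high PrPSc. Grown in MEM with 10% FCS, penicillin-streptomycin and L-glutamine; compound renewed with medium every second day. Lysed day 7 (~80% confluent), proteinase K 20 µg/mL 30 min 37°C, ultracentrifuged pellet immunoblotted with anti-PrP antibody. EC50 from densitometry of five concentrations; full activity means complete loss of PK-resistant PrP; triplicate experiments.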

[3] = tested on: ScN2a; assay: Antiprion activity in ScN2a cells assessed as complete reduction of protease-resistant scrapie prion protein; format: functional, Mus musculus; in short: as §1

Row | Structure (SMILES) | Activity [1] [nM] | EC50 [2] [nM] | Activity [3] [nM]
1 | COc1ccc2nc3cc(Cl)ccc3c(NCCN3CCN(CCCN4c5ccccc5CCc5ccccc54)CC3)c2c1 | 2000 | 570 | 1000
2 | COc1ccc2nc3cc(Cl)ccc3c(NCCCN3CCN(CCCN4c5ccccc5Sc5ccccc54)CC3)c2c1 | 2500 | 200 | 500
3 | c1ccc2c(c1)Sc1ccccc1N2CCCN1CCN(CCCNc2c3ccccc3nc3ccccc23)CC1 | 1000 | 140 | 500
4 | CN(C)CCCN1c2ccccc2CCc2ccccc21 [IMIPRAMINE] | – | 5000 | 10000
5 | COc1ccc2nc3cc(Cl)ccc3c(NCCCCN3CCN(CCCN4c5ccccc5CCc5ccccc54)CC3)c2c1 | 400 | 80 | 100
6 | c1ccc2c(c1)CCc1ccccc1N2CCCN1CCN(CCCNc2c3ccccc3nc3ccccc23)CC1 | 1000 | 230 | 500
7 | CCN(CC)CCCC(C)Nc1c2ccc(Cl)cc2nc2ccc(OC)cc12 (stereo not drawn) [QUINACRINE] | – | 300 | 500
8 | c1ccc(N(CCCN2CCN(CCNc3c4ccccc4nc4ccccc34)CC2)c2ccccc2)cc1 | 1000 | 75 | 200
9 | COc1ccc2nc3cc(Cl)ccc3c(NCCN3CCN(CCCN4c5ccccc5Sc5ccccc54)CC3)c2c1 | 4000 | 830 | 2000
10 | COc1ccc2nc3cc(Cl)ccc3c(NCCCCN3CCN(CCCN4c5ccccc5Sc5ccccc54)CC3)c2c1 | 2000 | 350 | 1000
11 | COc1ccc2nc3cc(Cl)ccc3c(NCCCN3CCN(CCCN4c5ccccc5CCc5ccccc54)CC3)c2c1 | 1500 | 260 | 500
12 | c1ccc2c(c1)CCc1ccccc1N2CCCN1CCN(CCCCNc2c3ccccc3nc3ccccc23)CC1 | 750 | 150 | 400
13 | COc1ccc2nc3cc(Cl)ccc3c(NCCN3CCN(CCCN(c4ccccc4)c4ccccc4)CC3)c2c1 | 1500 | 290 | 500
14 | c1ccc(N(CCCN2CCN(CCCNc3c4ccccc4nc4ccccc34)CC2)c2ccccc2)cc1 | 1500 | 120 | 500
15 | c1ccc(N(CCCN2CCN(CCCCNc3c4ccccc4nc4ccccc34)CC2)c2ccccc2)cc1 | 1000 | 230 | 400
16 | COc1ccc2nc3cc(Cl)ccc3c(NCCCN3CCN(CCCN(c4ccccc4)c4ccccc4)CC3)c2c1 | 2000 | 280 | 500
17 | c1ccc2c(c1)CCc1ccccc1N2CCCN1CCN(CCNc2c3ccccc3nc3ccccc23)CC1 | 500 | 20 | 75
18 | c1ccc2c(c1)Sc1ccccc1N2CCCN1CCN(CCCCNc2c3ccccc3nc3ccccc23)CC1 | 4000 | 300 | 750
19 | c1ccc2c(c1)Sc1ccccc1N2CCCN1CCN(CCNc2c3ccccc3nc3ccccc23)CC1 | 3000 | 370 | 600
20 | COc1ccc2nc3cc(Cl)ccc3c(NCCCCN3CCN(CCCN(c4ccccc4)c4ccccc4)CC3)c2c1 | >1000 | 250 | 500
